Measured values from ChEMBL document CHEMBL4513216, “Probing the Open Global Health Chemical Diversity Library for Multistage-Active Starting Points for Next-Generation Antimalarials” (ACS Infect Dis, 2020).

Test: Toxicity liver stage against HepG2, at 10uM
Assay type: cell-based
Set-up: test concentration 10 uM, cell line HepG2-A16-CD81EGFP
Conditions: human, HepG2-A16-CD81EGFP cells; read-out: INHIBITION
Method in brief: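 Uninfected HepG2-A16-CD81EGFP cells, 3 × 10^3 per well, 1536-well, plated on prespotted compound at 10 μM final, parasite-free screening media added to match infected plates; puromycin 10 μM positive, DMSO 0.5% negative; run in parallel with 48 h PbLuc assay at 37 °C, 5% CO2; viability by CellTiter-Glo luminescence, normalized to controls.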

Row | Structure (SMILES) | cytotoxicity at 10 µM [%]
1 | O=C([C@H]1C[C@H]2OCC[C@H]2N(Cc2ccccc2F)C1)N1CCCCO1 | -72.2
2 | CSCc1noc(-c2nc3c([nH]2)CCCNC3=O)n1 | -2.48
3 | CC(CNC(=O)N1CCN(c2cnccn2)CC1)Cc1cccs1 (stereo not given) | 1.7
4 | Cc1ccc(S(=O)(=O)N2CCC(S(=O)(=O)c3nncn3C)CC2)cc1C | -6.9
5 | NCCn1nc(C2CCN(Cc3ccc(Cl)c(Cl)c3)C2)c2nccnc21 (stereo not given) | 27.7
6 | O=C(NCCc1ccc(F)cc1)C1CN(C(=O)Cn2cncn2)C1 | 3.54
7 | O=C(c1c2c(N3CCCC3)ncnc2n2ccccc12)N1CCCC1 | -70.7
8 | CCC(O)CN1CCN(C(=O)CCSC)CC1 (stereo not given) | -3.5
9 | Clc1ccc(CNc2cnn(CCN3CCOCC3)c2)cc1Cl | 3.2
10 | Cc1ccc(S(=O)(=O)Cc2nsc(N(C)C)n2)c(C)c1 | -25.2
11 | O=C(CCC1CCCO1)NCc1ccccc1Cn1cncn1 (stereo not given) | -4.05
12 | CC(C)n1cc(CN2CCCN(C(=O)CN3CCCC3=O)CC2)cn1 | -27.5
13 | Cc1n[nH]c(C2CN(C(=O)c3ccoc3C)CCO2)n1 (stereo not given) | -22.4
14 | COCCn1ccnc1C1CCN(c2cccc(C(=O)O)n2)CC1 | -2.74
15 | Cc1noc(C)c1CNCc1c(C(C)C)nn(C)c1N1CCOCC1 | 4.8
16 | CC1(C)[C@H](Cc2cc(CO)on2)C[C@@H]1N(CC1CC1)CC1CC1 | 3.82
17 | Fc1ccc(CN2CCC3(CC2)CCN(Cc2nccs2)CC3)cc1 | 4.92
18 | Cc1cccc(O[C@H]2COCCN(C3CCOCC3)C2)n1 | 9.09
19 | Cc1ccc(N2CCCN(C(=O)c3cn(C)c4ccccc34)CC2)nn1 | -9.53
20 | COCc1cn([C@@H]2c3ccccc3C3(CCNCC3)[C@H]2O)nn1 | 1.2
21 | CC(C)COCC1CN(Cc2ccc3c(c2)OCO3)Cc2ncn(C)c21 (stereo not given) | -10.7
22 | Cc1nc(-c2ccc(Cl)s2)sc1C(=O)O | 7.51

Row | Structure (SMILES) | cytotoxicity at 10 µM [%]
23 | Cc1ccc(N2CCC3(CCN(C(=O)C4CCOC4)CC3)CC2)nn1 (stereo not given) | -0.28
24 | COc1ccc(-c2cccc(-c3ccn(CCCN(C)C)n3)c2)nn1 | -1.01
25 | COCCNC(=O)NCCS(=O)(=O)N1CCN(c2cccc(C)c2)CC1 | 4.31
26 | O=C(Nc1nncs1)NC1CCc2ccccc21 (stereo not given) | -10
27 | Cn1ccc(CN2CCC(CC(=O)NC3CCCC3)CC2)cc1=O | -16.8
28 | COC(=O)CS(=O)(=O)CCC(=O)N1CCCC1c1ccsc1 (stereo not given) | -16.5
29 | CNc1ccc(CC2CCCN(C(=O)c3c(C)noc3C)C2)nn1 (stereo not given) | -5
30 | Cc1cccn2c(=O)cc(CSCC(=O)Nc3nnc(C(C)C)s3)nc12 | 0.879
31 | CC(NC(=O)NCCNc1cccc(F)c1C#N)c1nccs1 (stereo not given) | -1.84
32 | O=C(c1ccc[nH]1)N1C[C@H](OCc2cccnc2)[C@H]2COC[C@H]21 | -10.4
33 | O=C(c1ccoc1)N1Cc2cnn(CC3CC3)c2C(COCC2CC2)C1 (stereo not given) | -6.98
34 | CC(C)CNC(=O)CSc1nnc(OC(C)C)s1 | 1.97
35 | O=C(c1ccccc1)N1C[C@H]2CCC[C@@]2(COCc2ccncc2)C1 | 1.59
36 | O=C(c1ccc(-n2cccn2)nc1)N1CCC(c2ccn[nH]2)C1 (stereo not given) | -0.399
37 | CN(C)[C@@H]1CCN(c2ncc(F)cn2)[C@H]1Cc1ccncc1 | -1.96
38 | Cc1c[nH]c(C2COCCN2S(=O)(=O)c2cn[nH]c2)n1 (stereo not given) | -22.8
39 | COc1ccc(C(=O)N2CCCC2c2cnn(C)c2)cn1 (stereo not given) | -3.63
40 | COc1ccccc1OCCN1CCC(N2CCNC2=O)CC1 | -3.19
41 | CC(C)=CCN1CC2(CCN(Cc3ncc[nH]3)CC2)CC1=O | -10.8
42 | CCCn1nc(C(=O)NCc2nnc3n2CCC3)ccc1=O | -3.18
43 | Cc1cnn(CC2CCN(CC(O)c3ccccc3F)CC2)c1 (stereo not given) | -5.18
44 | O=C(CCC1CCCC1)N1CCCC(c2ncc3c(n2)CCNC3)C1 (stereo not given) | -23

Row | Structure (SMILES) | cytotoxicity at 10 µM [%]
45 | O=C(NCCNC(=O)C1CCN(CC(F)(F)F)CC1)c1ccoc1 | 5.09
46 | COc1ccc(CCN2CCCC(CN(C)Cc3ccc(C)o3)C2)cc1 (stereo not given) | -14.5
47 | CCOC(=O)C1CCN(C(=O)CN2CCCC2c2cc(C)no2)CC1 (stereo not given) | 8.32
48 | CC(C)CCNC(=O)C1CCN(c2ccc3nnc(C(C)C)n3n2)CC1 | 1.68
49 | O=S(=O)(c1ccc(Cl)s1)N1CCCn2ncnc21 | -3.06
50 | OCC1CCC2(CC1)CN(Cc1ccccc1F)Cc1ccccc1O2 (stereo not given) | 3.68
51 | Cc1nn(C)c(N(C)C)c1CNCc1ccc(OCCN(C)C)cc1 | -4.89
52 | O=C1CSc2ccc(C(=O)N3CCCC(n4ccnc4)C3)cc2N1 (stereo not given) | -8.44
53 | COc1ccc(C(=O)C2CCCN(Cc3ccc(C)o3)C2)c(OC)c1 (stereo not given) | 1.17
54 | CS(=O)(=O)CCNC1CCCN(Cc2noc(C3CC3)n2)C1 (stereo not given) | -1.38
55 | Cc1nn(CC(C)C)c(N(C)C)c1CNCCCNS(C)(=O)=O | 1.73
56 | COc1ccc(N)c(N2CCN(C(C)=O)CC2)n1 | -6.22
57 | COc1ccccc1C1(CNc2ncc(S(N)(=O)=O)s2)CC1 | -3.6
58 | CC(C)N1CC2(CCCN(c3ncc(Cl)cc3F)C2)CCC1=O (stereo not given) | 12.2
59 | CCNC(=O)CCC(=O)Nc1ccc2nn(C(C)C)cc2c1 | -141
60 | CCNC(c1ccc(C)cc1)c1cccnc1 (stereo not given) | 0.533
61 | Cc1oc(C(=O)O)cc1S(=O)(=O)Nc1ccc(Cl)c(F)c1 | -5.92
62 | CCc1nnc(C2Cc3ccccc3CN2Cc2ncc(Cl)n2C)o1 (stereo not given) | 12.5
63 | COc1ccc(Cl)cc1S(=O)(=O)N1C[C@H]2CC[C@@H](C1)N(C)C2=O | 3.98
64 | CCS(=O)(=O)c1ncc(CN(C)Cc2ccccc2Cl)n1CCOC | 3.58
65 | c1cncc(-c2ncnc3c2CCN(Cc2ccsc2)CC3)c1 | 8.74
66 | CC(O)CN1CCC(CN(C)CC(=O)NC2CCOCC2)CC1 (stereo not given) | -3.33

Row | Structure (SMILES) | cytotoxicity at 10 µM [%]
67 | Cc1cccc(C)c1OC1CN(Cc2cnc(N3CCOCC3)nc2)C1 | 3.47
68 | CCc1ccc(CN2C[C@H](OCC(=O)N(C)C)[C@H]3COC[C@H]32)o1 | 2.46
69 | NC1CCN(C2CCN(c3ccc(-c4ccco4)cc3)CC2)CC1 | 1.03
70 | Cc1cc(NC(=O)CN2CCc3c(nc(C(C)C)n3C)C2)on1 | -3.17
71 | CN(C)CC1(O)CCCN(C(=O)c2ccccc2-n2cncn2)C1 (stereo not given) | 2.11
72 | CN(Cc1noc2c1CCCC2)C(=O)CN1C(=O)CSc2ccccc21 | -40.5
73 | CCn1nc(C)c(NC(=O)C(C)C)c1C | 1.73
74 | COc1ccc2cc(C3CN(C(=O)N(C)C)CCO3)ccc2c1 (stereo not given) | 4.26
75 | CC1CN(c2ncccc2C(=O)N[C@@H]2CCCc3ccccc32)CCN1 (stereo not given in full) | 10.7
76 | OC1CCCOC12CCN(Cc1nnc(-c3cccnc3)o1)CC2 (stereo not given) | 4.49
77 | Cn1cc(CN2C[C@@H]3COC[C@]3(C(=O)N3CCCO3)C2)cn1 | 12.1
78 | O=S(=O)(c1cccnc1)N1C[C@H]2CC[C@@H](C1)N(Cc1ccccc1)C2 | -5.79
79 | COCc1cnc2n1CCN(C(=O)c1cc3cc(Cl)ccc3o1)C2C (stereo not given) | -112
80 | CNc1cccc(C2CCCN(C(=O)c3cnccn3)C2)n1 (stereo not given) | -19.2
81 | CC(=O)N1CCC2(CCN(C(=O)c3ccc(Cl)c(C(F)(F)F)c3)C2)C1 (stereo not given) | -85.8
82 | O=C(Cc1ccccc1F)NCCN1CCOCC1 | -46.1
83 | c1ccc(COC2C[C@@H]3CN(Cc4cncnc4)C[C@@H]3C2)cc1 (stereo not given in full) | -40
84 | CCC(C)NC(=O)c1ccccc1-n1cnnn1 (stereo not given) | 13
85 | Cc1ccc(CN[C@@H]2COC[C@H]2c2ccc(F)cc2)cc1C | 9.07
86 | CC(Cn1ccnc1)NC(=O)NCCN1CCCCCC1=O (stereo not given) | -1.26
87 | CCOCc1nc2c(c(NC(CC)c3cccnc3)n1)CCNCC2 (stereo not given) | -4.28
88 | Cn1cnc2c1CCN(C(C(=O)N1CCCCC1)c1ccccc1)C2 (stereo not given) | -5.34

Row | Structure (SMILES) | cytotoxicity at 10 µM [%]
89 | Cc1ccc(N2CC[C@H]3O[C@H](C(=O)N4CCCCO4)CC[C@H]32)nn1 | 10.1
90 | CNc1cc(C)nc(C2CCN(CCO)CC2)n1 | 1.56
91 | CN(C)c1nccc(NCc2cc(-c3cccs3)n[nH]2)n1 | -5.03
92 | CSC(C)C(=O)NCCC(=O)N1CCN(c2ccccn2)CC1 (stereo not given) | 3.05
93 | CCOc1cccc2c1OCC(C(=O)NS(=O)(=O)c1c(C)noc1C)=C2 | -12.1
94 | COc1c(CNCc2ccc(C(=O)N3CCCC3)cc2)c(C)nn1C | -3.23
95 | Cn1cc(N2C(=O)CC[C@@H]3[C@H]2CCN3Cc2cccc(C#N)c2)cn1 | 8.51
96 | O=C(CCc1ccncc1)N1CCCC(n2cccn2)C1 (stereo not given) | -5.57
97 | CC(C)NC(=O)C1(CC2CC(c3ccc(F)cc3)=NO2)CCNCC1 (stereo not given) | -8.54
98 | CC(=O)N1CC(=O)N(c2ccccc2)CC12CCN(CC1CC1)C2 (stereo not given) | 4.45
99 | CC1CCN(CC2CCN(C(=O)c3c[nH]c4ncccc34)CC2)CC1 | 10
100 | Cc1cc(-c2nn(C)c(Cl)c2CN2CCOCC(O)C2)no1 (stereo not given) | -14.8
101 | Cc1nc2cc(=O)[nH]n2c(C)c1CC(=O)NCc1ccoc1 | -10.4
102 | CCOC(=O)c1sc2ccsc2c1CNC(=O)C(C)(C)C#N | -4.42
103 | CCN(CC)C(=O)c1ccc(Cl)c(NC(=O)c2cc(C(C)C)on2)c1 | 6.9
104 | CN(C)[C@@H]1CN(C(=O)Cc2cccs2)[C@@H]2CCCO[C@H]12 | 5.93
105 | CNc1ccnc(NCC(=O)Nc2cc(C)ccc2OC)n1 | -2.9
106 | CCCC(=O)NCc1cccc(C(=O)OC)c1 | 5.99
107 | CCN(CC1CCOC1)C(=O)c1ccccc1S(C)(=O)=O (stereo not given) | -0.945
108 | CC(=O)c1cccc(NC(=O)CN2CCCC(C3OCCO3)C2)c1 (stereo not given) | -3.28
109 | Cc1cncc(C2CCCN(C(=O)c3scnc3C)C2)n1 (stereo not given) | -2.19
110 | Cc1cc(CN(C)C(=O)C2CC(c3cccc(F)c3)=NO2)no1 (stereo not given) | 5.91
